Data as given in ChEMBL document CHEMBL4052653, “Discovery of Novel and Potent Stearoyl Coenzyme A Desaturase 1 (SCD1) Inhibitors as Anticancer Agents” (Bioorg Med Chem, 2017).
Activity calls are given as the source filed them. No cut-off for these calls is given here.

Tests used:
Stearoyl-CoA desaturase [1] = biological target: T1, Stearoyl-CoA desaturase (Homo sapiens, UniProt O00767); assay: Displacement of (5-(6-(10H-spiro(1-benzofuran-3,30-pyrrolidin)-10-yl)pyridazin-3-yl)-1,2,4-oxadiazol-3-yl)[3H2]methanol from SCD1 in human liver microsomes after 120 mins TopCount liquid scintillation counting method
T1 sequence (O00767 whole entry): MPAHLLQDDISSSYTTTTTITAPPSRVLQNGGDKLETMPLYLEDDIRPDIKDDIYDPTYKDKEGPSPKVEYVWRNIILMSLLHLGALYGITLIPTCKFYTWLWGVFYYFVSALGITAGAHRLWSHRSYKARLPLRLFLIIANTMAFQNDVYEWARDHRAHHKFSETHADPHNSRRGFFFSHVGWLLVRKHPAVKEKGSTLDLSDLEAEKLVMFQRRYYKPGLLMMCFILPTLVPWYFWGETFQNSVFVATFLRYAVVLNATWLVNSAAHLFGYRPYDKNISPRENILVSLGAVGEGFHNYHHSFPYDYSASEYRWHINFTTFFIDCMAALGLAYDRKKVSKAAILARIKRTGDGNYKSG
Method in brief: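 Human SCD1 liver microsomes incubated 120 min with 3.0 nM [3H]-ligand and test compound over a range of concentrations. Bound ligand collected on PEI-pretreated GF/B filters, washed five times, counted by scintillation. Controls: DMSO (100%) and 10 µM unlabeled reference ligand (0%). IC50 from a three-parameter logistic fit.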

HCT-116 = assay: Growth inhibition of human HCT116 cells after 72 hrs by CellTiter-Glo luminescence assay; type: functional; settings: HCT-116, 72 h
Method in brief: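 HCT116 cells seeded at 9 × 10^2 cells/well and cultured 24 h. Compounds diluted in growth medium to final concentrations and added. Proliferation read by CellTiter-Glo luminescence after 72 h.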

[2] = Stability in human liver microsomes; type: ADME, microsome; settings: read-out: Stability
[3] = Mean residence time in po dosed mouse administered as cassette dose; type: ADME, organism-based; settings: in vivo
Method in brief: (§1)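 Mouse cassette-dosing PK: 0.1 mg/kg iv and 1 mg/kg po. Total clearance given in […]. AUC (ng·h/mL) and MRT (h) taken after the oral dose.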

[4] = Fraction unbound in mouse plasma; type: ADME, cell-free
[5] = AUC in po dosed mouse administered as cassette dose; type: ADME, organism-based; settings: in vivo; method in brief: as §1
[6] = Total clearance in mouse at 0.1 mg/kg, iv or 1 mg/kg, po administered as cassette dose; type: ADME, organism-based; settings: in vivo; method in brief: as §1
[7] = Stability in mouse liver microsomes; type: ADME, microsome; settings: read-out: Stability
[8] = Mean residence time in mouse at 1 mg/kg, po administered as cassette dose; type: ADME, organism-based; settings: in vivo; method in brief: as §1
Stearoyl-CoA desaturase [9] = biological target: T1, Stearoyl-CoA desaturase; assay: Inhibition of SCD1 (unknown origin)
Mus musculus [10] = assay: AUC in mouse at 1 mg/kg, po administered as cassette dose; type: ADME, organism-based; settings: in vivo; method in brief: as §1
786-0 = assay: Antitumor activity against human 786-O cells xenografted in athymic BALB/cA Jc1-nu/nu mouse assessed as tumor growth inhibition at 1 mg/kg, po bid administered for 28 days measured twice per week; type: functional
Method in brief: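 Female BALB/c nu/nu mice, 7 weeks old, inoculated subcutaneously in the flank with 3.0 × 10^6 786-O cells (1:1 with Matrigel). Randomized at mean tumor volume of about 130 mm3, n = 8/group. Dosed orally at 1 mg/kg bid, or with 0.5% methylcellulose vehicle, for 28 days at 10 mL/kg. Calipers used twice weekly, volume = W²×L/2. T/C taken at Day 28; Student's t-test.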

Mus musculus [11] = assay: Toxicity in athymic BALB/cA Jc1-nu/nu mouse at 1 mg/kg, po bid administered for 28 days; type: organism-based; settings: in vivo, 672 h
Mus musculus [12] = assay: In-vivo inhibition of SCD1 in athymic nude mouse xenografted with human HCT116 cells assessed as decrease in desaturation index of phosphatidylcholine at 0.3 to 30 mg/kg, po bid measured after 16 hrs by LC/MS analysis; type: functional, organism-based
Method in brief: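 Nude mice bearing HCT116 xenografts of about 200 mm3, randomized. Oral dosing at 0.3, 3 and 30 mg/kg bid in 0.5% methylcellulose. Tumors collected 16 h after two doses and homogenized in isopropanol. Lipids analyzed by LC/Orbitrap MS. DI taken as the ratio PC C36:3/PC C36:0. Statistics by Williams' test.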

Row | SMILES | IC50 (Stearoyl-CoA desaturase [1]) [nM] | GI50 (HCT-116) [nM] | microsomal CLint [2] [µL/min/mg] | microsomal CLint [7] [µL/min/mg] | also measured
1 | NC1(c2ccccc2)CCN(c2ccc(-c3nc(CO)no3)nn2)CC1 | 220 | 530 | – | – | –
2 | N#CC1(c2ccc(C(F)(F)F)cc2)CCN(c2ccc(-c3nc(CO)no3)nn2)CC1 | 27 | 39 | 2 | 33 | –
3 | OCc1noc(-c2ccc(N3CCC4(COc5ccccc54)C3)nn2)n1 (stereo unspecified) | – | – | – | – | MRT [8]: 2.3 h; IC50 (Stearoyl-CoA desaturase [9]): 4.6 nM; AUC (Mus musculus [10]): 299 ng·h/mL
4 | OCc1noc(-c2ccc(N3CCC(c4ccccc4)(C(F)(F)F)CC3)nn2)n1 | 38 | 39 | – | – | –
5 | N#CC1(c2ccc([N+](=O)[O-])cc2)CCN(c2ccc(-c3nc(CO)no3)nn2)CC1 | 100 | 170 | 6 | 11 | –
6 | COC1(c2ccccc2)CCN(c2ccc(-c3nc(CO)no3)nn2)CC1 | 110 | 410 | – | – | –
7 | N#CC1(c2ccccc2)CCN(c2ccc(-c3nc(CO)no3)nn2)CC1 | 190 | 530 | – | – | –
8 | N#CC1(c2ccccc2Cl)CCN(c2ccc(-c3nc(CO)no3)nn2)CC1 | 80 | 240 | – | – | –
9 | OCc1noc(-c2ccc(N3CCC(O)(c4ccccc4)CC3)nn2)n1 | 130 | > 1000 | – | – | –

The next lines start with results.

Row | IC50 (Stearoyl-CoA desaturase [1]) [nM] | GI50 (HCT-116) [nM] | microsomal CLint [2] [µL/min/mg] | microsomal CLint [7] [µL/min/mg] | SMILES | also measured
10 | 15 | 200 | – | – | N#CC1(c2cccc(Cl)c2)CCN(c2ccc(-c3nc(CO)no3)nn2)CC1 | –
11 | 1.2 | 1.3 | 10 | – | OCc1nsc(-c2ccc(N3CCC(c4ccc(C(F)(F)F)cc4)(C(F)(F)F)CC3)nn2)n1 | MRT [3]: 4.2 h; fraction unbound [4]: 0.01; AUC [5]: 1820 ng·h/mL; clearance [6]: 8.23 mL/min/kg
12 | 20 | 110 | – | 39 | N#CC1(c2ccc(Cl)cc2)CCN(c2ccc(-c3nc(CO)no3)nn2)CC1 | –
13 | 2.5 | 1.1 | – | 1 | OCc1nnc(-c2ccc(N3CCC(c4ccc(C(F)(F)F)cc4)(C(F)(F)F)CC3)nn2)s1 | MRT [3]: 4.1 h; fraction unbound [4]: 0.03; AUC [5]: 1190 ng·h/mL; clearance [6]: 15.9 mL/min/kg
14 | 11 | 32 | – | 35 | N#CC1(c2ccc(OC(F)(F)F)cc2)CCN(c2ccc(-c3nc(CO)no3)nn2)CC1 | –
15 | 4.7 | 2.7 | 14 | 33 | OCc1nnc(-c2ccc(N3CCC(c4ccc(C(F)(F)F)cc4)(C(F)(F)F)CC3)nn2)o1 | T/C (786-0): 32.8%; MRT [3]: 4.2 h; fraction unbound [4]: 0.07; AUC [5]: 3760 ng·h/mL; Activity (Mus musculus [11]): Non-Toxic; inhibition (Mus musculus [12]): Active; clearance [6]: 5.17 mL/min/kg
16 | 21 | 37 | – | 119 | CC(C)(C)c1ccc(C2(C#N)CCN(c3ccc(-c4nc(CO)no4)nn3)CC2)cc1 | –
17 | 2.3 | 1.3 | 20 | 19 | OCc1noc(-c2ccc(N3CCC(c4ccc(C(F)(F)F)cc4)(C(F)(F)F)CC3)nn2)n1 | MRT [3]: 3.2 h; fraction unbound [4]: 0.05; AUC [5]: 432 ng·h/mL; clearance [6]: 15.4 mL/min/kg
18 | 9.5 | 8.4 | 7 | 24 | N#CC1(c2ccc(S(F)(F)(F)(F)F)cc2)CCN(c2ccc(-c3nc(CO)no3)nn2)CC1 | –
